The source made the active and inactive calls. The calls are words filed in the database; no cut-off is given here.
How the values were obtained:
[1] = system: HEK293; test: Cytotoxicity against HEK293 cells assessed as reduction in cell viability after 4 hrs by MTT assay; type: cell-based, Homo sapiens; conditions: Homo sapiens, HEK293, 4 h; read-out: IC50
Summary of the method: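 MTT: 10,000–20,000 cells/well attached for 16 h, then washed twice with serum-free RPMI. Treated with 1–200 µM for 4 h, 3 parallel runs per concentration. MTT added for 2 h; medium partly removed and isopropanol added. A590 read. Viability = (A treated − A doxorubicin)/(A medium − A doxorubicin)×100. Mean of three experiments, triplicate wells each.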

[2] = (§1) Cytotoxicity against human SW680 cells assessed as reduction in cell viability after 4 hrs by MTT assay; type: functional, cell-based
[3] = organism: Homo sapiens; test: as §1; type: functional, cell-based
[4] = system: SCC-25; test: Cytotoxicity against human SCC25 cells assessed as reduction in cell viability after 4 hrs by MTT assay; type: functional, cell-based
[5] = system: Detroit 562; test: Cytotoxicity against human Detroit 562 cells assessed as reduction in cell viability after 4 hrs by MTT assay; type: functional, cell-based
[6] = system: MCF7; test: Induction of apoptosis in human MCF7 cells assessed as viable cells at 1 uM after 12 hrs by annexin-V FITC/propidium iodide staining based flow cytometric analysis relative to control; type: functional; conditions: MCF7, 12 h, read-out: Activity
Summary of the method: (§2)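 Cells were grown in DMEM with 10% heat-inactivated FBS at 37 °C and 5% CO₂, then plated at 500,000 cells/well in 24-well plates. They were treated from a DMSO stock (DMSO ≤0.1%) for 8, 12 or 16 h. After a PBS wash, cells were resuspended in binding buffer (10 mM HEPES pH 7.4, 2.5 mM CaCl₂, 140 mM NaCl, 0.1% BSA), stained 40 min with FITC-annexin V, then with PI, and run on the flow cytometer immediately. Values are the mean of three independent experiments.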

[7] = system: MCF7; test: Induction of apoptosis in human MCF7 cells assessed as early apoptotic cells at 1 uM after 16 hrs by annexin-V FITC/propidium iodide staining based flow cytometric analysis relative to control; type: functional; summary of the method: as §2
[8] = system: HeLa; test: Induction of nitric oxide production in human HeLa cells measured over 8 hrs by Griess reaction based assay; type: functional, cell-based
Summary of the method: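 Cells seeded at 2×10^6 cells/well for 12 h, then exposed to 1, 5 and 10 μM compound for 8 h at 37 °C. Culture supernatant mixed with Griess reagent (0.002% N-1-naphthyl-ethylenediamine dihydrochloride, 0.5% sulfanilic acid, 14% glacial acetic acid). Nitrite read by absorbance at 550 nm and compared with vehicle group.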

[9] = molecular target: Tyrosine-protein kinase ABL1 (Homo sapiens) (UniProt P00519); test: Inhibition of ABL phosphorylation (unknown origin) at 50 uM after 5 to 60 mins by bioluminescence assay
Tyrosine-protein kinase ABL1 (Homo sapiens), sequence (P00519 whole entry): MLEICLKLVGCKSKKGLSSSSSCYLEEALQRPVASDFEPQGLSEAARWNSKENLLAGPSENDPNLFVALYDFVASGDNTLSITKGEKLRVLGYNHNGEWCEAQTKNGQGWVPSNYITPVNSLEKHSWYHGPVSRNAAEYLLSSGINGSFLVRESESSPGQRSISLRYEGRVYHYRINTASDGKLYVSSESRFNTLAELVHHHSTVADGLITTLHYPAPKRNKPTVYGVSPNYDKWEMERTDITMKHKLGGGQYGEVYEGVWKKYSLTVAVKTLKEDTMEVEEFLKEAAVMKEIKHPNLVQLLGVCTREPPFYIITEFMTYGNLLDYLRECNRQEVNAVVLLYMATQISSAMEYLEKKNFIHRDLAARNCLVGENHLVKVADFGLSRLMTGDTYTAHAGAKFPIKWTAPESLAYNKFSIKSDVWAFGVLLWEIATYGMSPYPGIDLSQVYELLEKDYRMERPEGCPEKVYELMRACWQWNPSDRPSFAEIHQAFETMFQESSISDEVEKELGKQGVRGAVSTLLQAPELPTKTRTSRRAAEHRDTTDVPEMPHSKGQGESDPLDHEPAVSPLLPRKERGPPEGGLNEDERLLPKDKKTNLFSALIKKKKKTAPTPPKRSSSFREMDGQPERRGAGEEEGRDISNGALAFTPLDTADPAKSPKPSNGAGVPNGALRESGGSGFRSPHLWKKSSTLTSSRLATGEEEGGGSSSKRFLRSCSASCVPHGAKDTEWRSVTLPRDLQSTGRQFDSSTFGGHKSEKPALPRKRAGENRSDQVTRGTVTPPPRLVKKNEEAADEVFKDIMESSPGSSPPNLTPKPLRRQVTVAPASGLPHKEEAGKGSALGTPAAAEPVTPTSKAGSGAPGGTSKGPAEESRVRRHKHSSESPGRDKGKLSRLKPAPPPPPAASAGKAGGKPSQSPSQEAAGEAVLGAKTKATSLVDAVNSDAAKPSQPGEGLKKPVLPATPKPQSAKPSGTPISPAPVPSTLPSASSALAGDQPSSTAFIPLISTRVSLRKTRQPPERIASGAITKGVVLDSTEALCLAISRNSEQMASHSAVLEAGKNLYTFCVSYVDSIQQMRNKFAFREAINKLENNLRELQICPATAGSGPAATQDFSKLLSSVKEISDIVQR
Summary of the method: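 Kinase activity measured with compound at 1, 5, 10 and 50 μM, using a Kinase Reaction Rate Kit. Phosphorylation was followed by bioluminescent monitoring of ATP consumption, with light read at 5 min and 1 h. Staurosporine served as positive control. Data given as % kinase inhibition (% of control activity), from two separate experiments.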

[10] = system: MCF7; test: Induction of caspase-dependent apoptosis in human MCF7 cells assessed as activation of caspase-3 at 1 to 3 uM after 24 hrs by Western blot analysis; type: functional, cell-based
Summary of the method: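 Cleaved caspase-3 immunoblot. Cells were exposed at 1, 3 and 5 µM for 24 h at 37 °C, with paclitaxel 3 µM as positive control. Lysis was in ice-cold Triton X-100 buffer, and protein was measured by BCA. Lysates were separated by electrophoresis, transferred to nitrocellulose and blocked in milk. Primary antibody was applied overnight at 4 °C and secondary for 1 h at 28 °C. Detection was by enhanced chemiluminescence.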

[11] = system: MCF7; test: Induction of apoptosis in human MCF7 cells assessed as increase in Mcl-1 short level at 1 to 3 uM after 24 hrs by Western blot analysis; type: functional, cell-based
Summary of the method: (§3)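 Cells were treated at 1, 3 and 5 µM for 24 h at 37 °C. Lysis was in ice-cold Triton X-100 buffer with protease and phosphatase inhibitors; nuclear proteins were extracted separately. Protein was quantified by BCA. Lysates were separated by electrophoresis, transferred to nitrocellulose and blocked in non-fat milk for 1 h. Primary antibody was applied overnight at 4 °C and secondary for 1 h at 28 °C. Detection was by enhanced chemiluminescence.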

[12] = system: HeLa; test: Induction of apoptosis in human HeLa cells assessed as change in Bcl-2 level at 1 to 3 uM after 24 hrs by Western blot analysis; type: functional, cell-based
Summary of the method: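 Western blot: HeLa cells treated 24 h at 37 °C, lysed on ice, protein quantified by BCA. Proteins separated by electrophoresis, transferred to nitrocellulose, blocked 1 h in non-fat milk. Primary antibody (Bcl2) applied overnight at 4 °C, secondary 1 h at 28 °C, detected by enhanced chemiluminescence.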

[13] = system: HeLa; test: Induction of apoptosis in human HeLa cells assessed as effect on Mcl-1 long level at 1 to 3 uM after 24 hrs by Western blot analysis; type: functional, cell-based; summary of the method: as §3
[14] = system: MCF7; test: Induction of ROS generation in human MCF7 cells at 5 uM after 12 hrs by CM-H2DCFDA staining-based FACS analysis; type: functional, cell-based
Summary of the method: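 CM-H2DCFDA ROS: HeLa or MCF-7 cells at 2×10^6/well in 6-well plates treated with 5 μM (final) for 12 or 24 h at 37 °C. Cells harvested, washed with PBS, stained with CM-H2DCFDA in PBS 30 min at 37 °C, washed with ice-cold PBS. Read by FACScan with 488 nm argon laser.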

[15] = system: HeLa; test: Induction of apoptosis in human HeLa cells assessed as up-regulation of acetylated p53 level at 5 uM after 24 hrs by sandwich ELISA; type: functional, cell-based
Summary of the method: (§4)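 Cells were treated at 5 µM for 12, 24 and 48 h. Lysis was in ice-cold lysis buffer with 1 mM PMSF (5 min on ice), followed by three freeze-thaw cycles and a 10 min spin at 4 °C. Acetylated and total p53 were measured in the supernatant by kit sandwich ELISA, read at 450 nm. The control index is sample absorbance divided by that of untreated cells at the same time. Values are mean ± SD of triplicate experiments.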

[16] = system: MCF7; test: Induction of apoptosis in human MCF7 cells assessed as up-regulation of total p53 level at 5 uM after 12 hrs by sandwich ELISA; type: functional, cell-based; summary of the method: as §4
[17] = system: HeLa; test: Induction of apoptosis in human HeLa cells assessed as up-regulation of total p53 level at 5 uM after 12 hrs by sandwich ELISA; type: functional, cell-based; summary of the method: as §4
[18] = molecular target: Mitogen-activated protein kinase; ERK1/ERK2 (Homo sapiens) (UniProt P27361+P28482); test: Activation of ERK1/2 phosphorylation in human HeLa cells assessed as increase in ratio of phosphorylated ERK1/2 to total ERK1/2 level at 5 uM in presence of ERK1/2 inhibitor PD98059 by ELISA; type: cell-based
Mitogen-activated protein kinase; ERK1/ERK2 (Homo sapiens), sequence (P27361 whole entry, looked up): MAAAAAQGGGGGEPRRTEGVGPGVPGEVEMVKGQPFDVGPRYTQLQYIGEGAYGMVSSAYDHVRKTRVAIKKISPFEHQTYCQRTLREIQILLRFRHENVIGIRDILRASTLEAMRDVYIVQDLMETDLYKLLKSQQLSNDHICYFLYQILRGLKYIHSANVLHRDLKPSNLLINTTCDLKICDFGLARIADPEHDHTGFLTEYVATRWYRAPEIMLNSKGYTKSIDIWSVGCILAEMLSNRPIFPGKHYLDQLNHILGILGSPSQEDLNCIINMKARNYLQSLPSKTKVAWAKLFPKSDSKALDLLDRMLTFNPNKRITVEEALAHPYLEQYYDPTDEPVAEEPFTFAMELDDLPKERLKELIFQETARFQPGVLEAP
Mitogen-activated protein kinase; ERK1/ERK2 (Homo sapiens), sequence (P28482 whole entry, looked up): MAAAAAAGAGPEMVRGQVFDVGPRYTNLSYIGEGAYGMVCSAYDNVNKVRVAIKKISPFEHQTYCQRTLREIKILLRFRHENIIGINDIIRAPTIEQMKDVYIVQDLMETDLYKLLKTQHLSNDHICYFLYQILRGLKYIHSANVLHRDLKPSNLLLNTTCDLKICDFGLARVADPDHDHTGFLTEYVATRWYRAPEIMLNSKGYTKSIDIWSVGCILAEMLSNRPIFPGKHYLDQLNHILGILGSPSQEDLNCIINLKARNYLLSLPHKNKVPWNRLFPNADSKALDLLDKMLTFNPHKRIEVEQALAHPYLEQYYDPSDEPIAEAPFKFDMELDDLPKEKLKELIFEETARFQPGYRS
Summary of the method: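 Cell-based ELISA: HeLa or MCF-7 cells (20×10^3/well) grown overnight at 37 °C, 5% CO2, treated with 5 μM, then fixed and blocked. Probed with rabbit anti-total and anti-phospho P38, JNK or ERK1/2 (1:100), then HRP anti-rabbit IgG. Result is the phospho/total ratio; inhibitor arms use […], […] or SP600125. n=3.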

[19] = system: MCF7; test: Induction of ERK/MAPK signal transduction pathway in human MCF7 cells assessed as increase in c-fos level; type: cell-based

- inhibition [9]: Active
- Activity [18]: inactive
SMILES: Cn1cc(/C=N\NC(=O)c2cn(C)c3ccc(Br)cc23)c2ccccc21
- IC50 [1]: > 200 µM
- IC50 [2]: 2.77 µM
- Activity [3]: Dose-dependent effect
- Activity [4]: Dose-dependent effect
- IC50 ([4]; SCC-25, 4 h): 10.1 µM
- Activity [5]: Dose-dependent effect
- IC50 ([5]; Detroit 562, 4 h): 22.7 µM
- viability at 1 µM [6]: 40.5%
- Activity [7]: 16.41%
- Activity [8]: Dose-dependent effect
- Activity [10]: inactive
- Activity [11]: Active
- Activity [12]: inactive
- Activity [13]: inactive
- Activity [14]: Active
- Activity [15]: Active
- Activity [16]: Active
- Activity [17]: Active
- Activity [19]: Active

From ChEMBL document CHEMBL4316598, “Synthesis, antiproliferative and apoptosis induction potential activities of novel bis(indolyl)hydrazide-hydrazone derivatives” (Bioorg Med Chem, 2019)
